Data on five compounds can be found in ChEMBL document CHEMBL1140722, “Inhibition of adenosine deaminase by analogues of adenosine and inosine, incorporating a common heterocyclic base, 4(7)-amino-6(5)H-imidazo[4,5-d]pyridazin-7(4)one” (J Med Chem, 2008).

The structures appear in SMILES notation. A value given as a limit tells only on which side of the number the result lay.

For one assay, the target named is T1, Adenosine deaminase (Bos taurus, UniProt P56658).
T1 sequence (P56658 whole entry): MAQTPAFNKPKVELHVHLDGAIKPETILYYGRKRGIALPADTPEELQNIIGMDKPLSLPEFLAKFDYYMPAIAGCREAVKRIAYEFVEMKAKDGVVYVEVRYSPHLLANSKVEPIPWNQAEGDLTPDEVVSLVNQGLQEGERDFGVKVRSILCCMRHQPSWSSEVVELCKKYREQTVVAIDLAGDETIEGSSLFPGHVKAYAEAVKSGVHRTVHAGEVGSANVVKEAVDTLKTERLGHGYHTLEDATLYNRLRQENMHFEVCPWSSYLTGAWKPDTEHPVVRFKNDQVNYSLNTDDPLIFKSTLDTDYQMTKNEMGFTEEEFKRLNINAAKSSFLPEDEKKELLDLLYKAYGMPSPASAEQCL
Nature of the assay: Inhibition of calf intestine adenosine deaminase. The gist of the method:
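Calf intestine ADA, 2 × 10-3 unit per assay, at 25 °C and pH 7.4. Adenosine hydrolysis to inosine followed as change in optical density per unit time at 265 nm. Seven adenosine concentrations from 30 to 60 µM were run at each inhibitor level of 5 or 15 µM. Ki derived from Lineweaver–Burk plots (1/V vs 1/S).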

A further assay concerns MCF7. The experiment in a line: Cytotoxicity against human MCF7 cells after 5 days by MTT assay. It counts as functional, cell-based. To be noted: MCF7, 120 h. Summed up:
(§1)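 Cells seeded at 2000/well in complete RPMI1640 and left to attach overnight at 37 °C in 5% CO2. Drug added from 20 mM DMSO stocks, final 0.0001–100 µM, eight replicates each. Exposure was continuous for 5 days, then MTT added and formazan read at 550 nm. IC50 and IC100 taken against vehicle controls and day-0 growth. Three independent experiments.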

The nature of assay [1]: Cytotoxicity against human MCF10A cells after 5 days by MTT assay. The settings on record: MCF-10A, 120 h. Format: cell-based. Summed up: as §1

`Nc1n[nH]c(=O)c2c1ncn2[C@H]1C[C@H](O)[C@@H](CO)O1`: at Adenosine deaminase, the Ki amounted to 12.1 µM. Besides, the 50% inhibitory concentration (IC50) (in the assay with MCF7; in assay [1]) was more than 100 µM throughout.

`Nc1n[nH]c(=O)c2ncn([C@H]3C[C@H](O)[C@@H](CO)O3)c12`: at Adenosine deaminase, the Ki was 52 µM. Also, the IC50 with MCF7 was 97.5 µM; in assay [1], more than 100 µM.

Compound `Nc1n[nH]c(=O)c2c1ncn2[C@@H]1O[C@H](CO)[C@@H](O)[C@H]1O` displayed a Ki on Adenosine deaminase of 10.6 µM. For the same compound, the IC50 was 27.5 µM with MCF7 and 82.5 µM in assay [1].

`N/N=C(\N)c1c(C(=O)NN)ncn1[C@@H]1O[C@H](CO)[C@@H](O)[C@H]1O` had a Ki at Adenosine deaminase of 26.5 µM.

At Adenosine deaminase, `Nc1n[nH]c(=O)c2ncn([C@@H]3O[C@H](CO)[C@@H](O)[C@H]3O)c12` showed a Ki of 51.4 µM. Also, the half-maximal inhibitory concentration (IC50) turned out to be 23.5 µM in the assay on MCF7 and 82.5 µM in assay [1].
